Data published in ChEMBL document CHEMBL1151959, “Identification and biological evaluation of a series of 1H-benzo[de]isoquinoline-1,3(2H)-diones as hepatitis C virus NS5B polymerase inhibitors” (J Med Chem, 2009).
Values after ≈ are worked out from the molar mass of the structure shown. Each block holds one compound with its values, some of them ahead of it. Active and inactive are the calls of the source. No cut-off for these calls is given here.

Experiments:
[1] = Inhibition of HCV2b.2 NS5B Cdelta21 RNA dependent RNA polymerase; parameters: species or system Hepacivirus hominis, 2b.2
In short: (§1)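 Truncated ΔC21 NS5B RdRp from the HCV genotype 1b BK strain or the genotype 2b 2b.2 strain. Values are the mean of two or more experiments, with SD within 30% of the mean.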

[2] = Cytotoxicity against human HuH7 cells by MTT assay; type: cell-based; conditions: Huh-7 cells
[3] = Inhibition of HCV1b BK NS5B Cdelta21 RNA dependent RNA polymerase; parameters: species or system Hepatitis C virus (isolate BK); in short: as §1
Hepatitis C virus [4] = experiment: Antiviral activity against HCV1b Con1 infected in human Huh7 clone HBI10A cells expressing HEPREP 1b replicon by cell-ELISA assay; type: functional, organism-based, Hepacivirus hominis; conditions: isolate Con1, Huh-7
[5] = Volume of distribution at steady state in rat at 3 mg/kg, iv; type: ADME, organism-based; parameters: dose 3 mg/kg, route intravenous; conditions: in vivo, read-out: Vdss
[6] = Inhibition of HCV1a RB5 NS5B Cdelta21 RNA dependent RNA polymerase; parameters: species or system Hepatitis C virus subtype 1a
[7] = Solubility of the compound; type: physicochemical
Hepatitis C virus [8] = experiment: Antiviral activity against HCV H77-1a infected in human Huh7 cells by replicon cell-ELISA assay; conditions: genotype 1a H77, Huh-7
Genome polyprotein = Genome polyprotein (GB virus-B, UniProt Q69422); experiment: Inhibition of Hepatitis GB virus B NS5B RNA dependent RNA polymerase
Hepatitis C virus [9] = experiment: Antiviral activity against HCV 2b.2 infected in human Huh7 cells by replicon cell-ELISA assay; conditions: 2b.2, Huh-7
[10] = Clearance in rat at 3 mg/kg, iv; type: ADME, organism-based; parameters: dose 3 mg/kg, route intravenous; conditions: in vivo
[11] = Inhibition of HCV6a NS5B Cdelta21 RNA dependent RNA polymerase; parameters: species or system Hepatitis C virus subtype 6a
In short: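 Purified ΔC21-truncated NS5B RNA-dependent RNA polymerase from HCV genotype 6a, run alongside enzymes from the other major genotypes. Each value is the mean of two or more separate experiments, with SD within ±30% of the mean.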

[12] = Cmax in rat at 3 mg/kg, po after 0.7 hrs; type: ADME, organism-based; parameters: dose 3 mg/kg, route oral; conditions: in vivo
[13] = Inhibition of HCV4a NS5B Cdelta21 RNA dependent RNA polymerase; parameters: species or system Hepatitis C virus subtype 4a
[14] = Oral bioavailability in rat at 3 mg/kg; type: ADME, organism-based; conditions: in vivo
[15] = Lipophilicity, log D of the compound; type: physicochemical; conditions: octanol/water
[16] = test system: Hepatitis C virus (isolate BK); experiment: Inhibition of HCV1b BK NS5B Cdelta21 RNA dependent RNA polymerase in pre-elongation phase assessed as residual activity at 1 uM to 0.1 nM preincubated for 5 mins with polyA oligoU18 RNA in room temperature in presence of heparin
In short: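 Single-cycle conditions: ΔC21-1b enzyme and polyA/oligoU18 RNA preincubated 5 min, then compound added from 0.1 nM to 1 μM. Elongation started with 3H-UTP plus heparin (50 ng/μL) to trap free enzyme. Residual polymerase activity measured.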

[17] = Inhibition of DNA polymerase 1 Klenow fragment
Hepatitis C virus [18] = experiment: Antiviral activity against HCV1b BK infected in human Huh7 cells by replicon cell-ELISA assay; conditions: Huh-7
Hepatitis C virus [19] = experiment: Antiviral activity against HCV1b BK infected in human H2B2 cells expressing HEPREP 2b replicon by cell-ELISA assay
[20] = Inhibition of HCV2a.4 NS5B Cdelta21 RNA dependent RNA polymerase; parameters: species or system Hepacivirus hominis, 2a.4
Hepatitis C virus [21] = experiment: Antiviral activity against HCV1b Con1 infected in human Huh7 cells by replicon cell-ELISA assay; conditions: isolate Con1, Huh-7
[22] = AUC in rat at 3 mg/kg, po; type: ADME, organism-based; parameters: dose 3 mg/kg, route oral; conditions: plasma
In short: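 Single oral dose of 3 mg/kg given to rats. Compound concentrations were measured in plasma, and AUC was taken from the plasma exposure after oral dosing. The same rat study also included an iv administration arm.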

[23] = test system: Hepatitis C virus (isolate BK); experiment: Inhibition of HCV1b BK NS5B Cdelta21 RNA dependent RNA polymerase in pre-elongation phase assessed as residual enzyme activity at 6.4 uM to 3 nM preincubated for 15 mins with polyA oligoU18 RNA in room temperature
In short: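 ΔC21-1b polymerase (20 nM) with polyA/oligoU18 RNA, preincubated 15 min at room temperature before compound addition or not preincubated. Compound titrated 3 nM to 6.4 μM. Residual activity measured.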

[24] = Elimination half life in rat at 3 mg/kg, iv; type: ADME, organism-based; parameters: dose 3 mg/kg, route intravenous; conditions: in vivo
[25] = Inhibition of HIV reverse transcriptase; parameters: species or system Human immunodeficiency virus
[26] = test system: Hepatitis C virus (isolate BK); experiment: Inhibition of HCV1b BK NS5B Cdelta21 RNA dependent RNA polymerase in pre-elongation phase assessed as residual enzyme activity at 1 uM preincubated for 120 mins with polyA oligoU18 RNA in room temperature
In short: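 Preincubation time course: ΔC21-1b enzyme and polyA/oligoU18 RNA preincubated 0 to 120 min before adding compound at 1 μM. Residual polymerase activity measured.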

[27] = Inhibition of HCV3a.7 NS5B Cdelta21 RNA dependent RNA polymerase; parameters: species or system Hepacivirus hominis, 3a.7
[28] = Inhibition of Bovine viral diarrhea virus 1 RNA-dependent RNA polymerase
[29] = Inhibition of HCV1b BK NS5B Cdelta21 RNA dependent RNA polymerase Thumb site 2 R501E mutant; parameters: species or system Hepatitis C virus (isolate BK)
[30] = target: RNA-directed RNA polymerase (Hepacivirus hominis, UniProt O39930, M414T); experiment: Inhibition of HCV1b BK NS5B Cdelta21 RNA dependent RNA polymerase Palm site 1 and 2 M414T mutant; parameters: species or system Hepatitis C virus (isolate BK)
[31] = target: RNA-directed RNA polymerase (Hepacivirus hominis, UniProt O39930, M423K); experiment: Inhibition of HCV1b BK NS5B Cdelta21 RNA dependent RNA polymerase Thumb site 2 M423K mutant; parameters: species or system Hepatitis C virus (isolate BK)
[32] = target: RNA-directed RNA polymerase (Hepacivirus hominis, UniProt O39930, P495A); experiment: Inhibition of HCV1b BK NS5B Cdelta21 RNA dependent RNA polymerase Thumb site 1 P495A mutant; parameters: species or system Hepatitis C virus (isolate BK)

Compound: O=C1c2cccc3c(N[C@H]4CC[C@@H](C(=O)O)CC4)ccc(c23)C(=O)N1c1cccc(Br)c1
IC50 [1]: 110 nM
CC50 [2]: > 50000 nM
IC50 [3]: 42 nM
EC50 (Hepatitis C virus [4]): 3800 nM

Compound: CNCCNc1ccc2c3c(cccc13)C(=O)N(c1cccc(Br)c1)C2=O
IC50 [1]: 400 nM
CC50 [2]: 1500 nM
IC50 [3]: 130 nM
EC50 (Hepatitis C virus [4]): 2000 nM

Compound: O=C1c2cccc3c(NCCO)ccc(c23)C(=O)N1c1cccc(Br)c1
Vd [5]: 1.1 L/kg
IC50 [6]: 64 nM
solubility [7]: 0.44 µg/mL (≈ 1.07 µM)
EC50 (Hepatitis C virus [8]): 4700 nM
IC50 (Genome polyprotein): > 50000 nM
EC50 (Hepatitis C virus [9]): 11100 nM
IC50 [1]: 180 nM
clearance [10]: 12 mL/min/kg
IC50 [11]: 490 nM
Cmax [12]: 4 µM
IC50 [13]: 540 nM
bioavailability [14]: 83%
logD [15]: 3.45
Activity [16]: Active
CC50 [2]: 76000 nM
IC50 [17]: > 50000 nM
EC50 (Hepatitis C virus [18]): 4600 nM
EC50 (Hepatitis C virus [19]): 11000 nM
IC50 [20]: 770 nM
EC50 (Hepatitis C virus [21]): 6400 nM
AUC [22]: 9.7 µM·h
Activity [23]: inactive
half-life [24]: 42 min
IC50 [25]: > 50000 nM
Activity [26]: inactive
IC50 [27]: 760 nM
IC50 [28]: > 50000 nM

Compound: O=C1c2cccc3c(NC4CCCCC4)ccc(c23)C(=O)N1c1cccc(Br)c1
IC50 [1]: 120 nM
CC50 [2]: > 50000 nM
IC50 [3]: 66 nM
EC50 (Hepatitis C virus [4]): > 50000 nM

Compound: O=C1c2ccc(NCCO)c3cccc(c23)CN1c1cccc(Br)c1
IC50 [1]: 3500 nM
IC50 [3]: 850 nM

Compound: CC(C)N(c1cc(-c2ccccc2)sc1C(=O)O)C(=O)[C@H]1CC[C@H](C)CC1
IC50 [1]: > 10000 nM
IC50 [29]: 100 nM
IC50 [30]: 16 nM
IC50 [31]: > 500 nM
CC50 [2]: > 50000 nM
IC50 [32]: 40 nM
IC50 [3]: 9 nM
EC50 (Hepatitis C virus [4]): 1400 nM

Compound: O=C1c2cccc3cccc(c23)C(=O)N1c1cccc(Br)c1
IC50 [1]: > 50000 nM
IC50 [3]: > 50000 nM

Compound: CCNc1ccc2c3c(cccc13)C(=O)N(c1cccc(Br)c1)C2=O
IC50 [1]: 185 nM
IC50 [3]: 29 nM

Compound: CC(C)CNc1ccc2c3c(cccc13)C(=O)N(c1cccc(Br)c1)C2=O
IC50 [1]: 90 nM
CC50 [2]: > 50000 nM
IC50 [3]: 130 nM
EC50 (Hepatitis C virus [4]): 11000 nM

Compound: OCCNc1ccc2c3c(cccc13)CN(c1cccc(Br)c1)C2
IC50 [1]: > 50000 nM
IC50 [3]: > 50000 nM

Continued, in another order:

IC50 [1]: > 50000 nM
IC50 [3]: 1600 nM
EC50 (Hepatitis C virus [4]): > 50000 nM
Compound: NS(=O)(=O)c1cccc(N2C(=O)c3cccc4c(NCCO)ccc(c34)C2=O)c1
CC50 [2]: > 50000 nM

IC50 [1]: 120 nM
IC50 [3]: 30 nM
EC50 (Hepatitis C virus [4]): 1900 nM
Compound: O=C1c2cccc3c(NC4CCNCC4)ccc(c23)C(=O)N1c1cccc(Br)c1
CC50 [2]: 3500 nM

IC50 [1]: > 50000 nM
IC50 [3]: 1700 nM
Compound: O=C1c2cccc3c(NCCO)ccc(c23)C(=O)N1c1ccccc1

IC50 [1]: 1800 nM
IC50 [3]: 500 nM
Compound: CN(CCO)c1ccc2c3c(cccc13)C(=O)N(c1cccc(Br)c1)C2=O

IC50 [1]: 124 nM
IC50 [3]: 24 nM
Compound: COCCNc1ccc2c3c(cccc13)C(=O)N(c1cccc(Br)c1)C2=O

IC50 [1]: 43 nM
IC50 [3]: < 14 nM
EC50 (Hepatitis C virus [4]): 2200 nM
Compound: O=C1c2cccc3c(NC4CCN(Cc5ccccc5)CC4)ccc(c23)C(=O)N1c1cccc(Br)c1
CC50 [2]: 5200 nM

IC50 [1]: 300 nM
IC50 [3]: 190 nM
Compound: Nc1ccc2c3c(cccc13)C(=O)N(c1cccc(Br)c1)C2=O
